m-calpain inh: blocks pig calpain II enzyme activity; 220,000 compounds, 0.37% hits; purified calpain II, fluorogenic peptide substrate, 30 min; AID 1236; inhibition, % at 16 µM;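 active = inhibition above about 50%, limit read from the data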
Rad51 HR inh: blocks human Rad51 in homologous recombination; inhibition, % at 10 µM; hRad51 DNA strand exchange, fluorescence dequenching; 200,000 compounds, 0.085% hits; Q06609; AID 1385;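 active = inhibition above 40% at the single screening dose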;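 note: 0% = DMSO control wells and 100% = blanks with heterologous ssDNA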
Target sequence (Q06609 whole entry, looked up): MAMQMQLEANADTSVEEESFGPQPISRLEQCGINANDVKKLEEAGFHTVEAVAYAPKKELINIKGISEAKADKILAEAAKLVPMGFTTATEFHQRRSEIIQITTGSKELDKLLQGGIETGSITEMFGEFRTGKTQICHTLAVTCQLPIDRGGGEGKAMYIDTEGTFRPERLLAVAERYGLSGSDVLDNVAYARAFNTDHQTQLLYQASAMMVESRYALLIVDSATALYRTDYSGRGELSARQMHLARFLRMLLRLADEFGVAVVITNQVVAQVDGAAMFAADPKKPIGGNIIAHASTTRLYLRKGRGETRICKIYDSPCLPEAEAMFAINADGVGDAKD
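Material: human Rad51–ssDNA filaments; Probe or stimulus: labelled 47-mer dsDNA for strand exchange; Doses: single 10 µM dose; Incubation: 37 °C 15-min filament assembly, 30-min compound preincubation, 15-min exchange; Technique: FRET fluorescence dequenching, excitation 485 nm, emission 520 nm; Measure: Fluorescence-based percent inhibition, control- and blank-normalised; Benchmarks: plate control and blank wells.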
WT yeast gro inh: growth inhibition of WT yeast, mitochondrial fusion screen. mitochondrial fusion phenotypic screen, WT strain. 190,000 compounds, 2.1% hits. inhibition, % at 10 µM; in the data active = inhibition above about 58%; tested in S. cerevisiae
PMI act: activators of human phosphomannose isomerase; purified human PMI, coupled resazurin fluorescence, 20 min; active compounds read high; 1 = vehicle control, 0 substrate-free wells; 190,000 compounds, 0.005% hits; activation factor at 20 µM; AID 1214; P34949;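 active = activation factor of 2 or more at 20 µM, relative to plate controls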
L major viab: reduces viability of Leishmania major promastigotes. 200,000 compounds, 9% hits. AID 1063. resazurin fluorescence viability. inhibition, % at 10 µM; in the data active = inhibition above about 50%;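 note: promastigotes grown with compound for 44 hours at 28 °C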
PMI act satM6P: PMI (human) activation, high substrate. P34949. coupled PMI enzyme assay, resazurin fluorescence, 20 min; active compounds read high; 1 = untreated enzyme, 0 = substrate-free blank. activation factor at 20 µM. 190,000 compounds, 0.34% hits. AID 1216;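 active = activation factor of 2 or more at 20 µM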
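Test system: Human PMI in coupled enzyme assay | Input: 15 ng/mL PMI | Medium: HEPES-buffered pH 7.4 with magnesium and detergent | Compound: One concentration, 20 µM, in 1% DMSO | Incubation: Enzyme reaction with compound 20 min at room temperature | Detection: Diaphorase-driven resazurin-to-resorufin fluorescence, excitation 544, emission 590 nm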
* = called active by the depositor; · = no result shown. A selection: hits, their analogues and other compounds. The true share with any hit is near 9.8%.

SMILES | m-calpain inh | Rad51 HR inh | WT yeast gro inh | PMI act | L major viab | PMI act satM6P
O=C(Nc1nncs1)c1cccnc1Cl | -3.2 | · | -4.2 | 1.1 | -0.5 | 1
O=C(N/N=C/c1ccc(Cl)cc1Cl)C(=O)NC1CC1 | 13.8 | -12.0 | -1.0 | 0.9 | -10.2 | 0.9
Cc1ccccc1Nc1c(-c2ccccn2)nc2c(C)cccn12 | 29.1 | 4.3 | 79.4 | 1 | 36.9 | 1
CCOC(=O)CSc1nc(C)nc2c1sc1nc(C)c(C(C)=O)c(-c3ccc(OC)cc3)c12 | -2.1 | 1.1 | 3.5 | 1 | 85.1* | 1
CCCCOP(=O)(c1ccc(N(C)C)cc1)C(Nc1ccccc1)c1ccccc1 (stereo not drawn) | 40.2 | 1.3 | 81.2* | 0.9 | 41.1 | 0.8
Cn1c(=O)c2c(SCC(=O)N3CCCc4ccccc43)nc(CC(C)(C)C)nc2n(C)c1=O | 14.6 | · | 55.0 | 0.9 | 52.1* | 0.9
COc1ccc(CCNC(=O)C2CCC(=O)N2CCc2ccccc2)cc1OC (stereo not drawn) | 6.8 | -3.7 | 0.6 | 1 | -1.1 | 1
c1ccc2c(Nc3nc(N4CCOCC4)c4ccccc4n3)cccc2c1 | 40.5 | · | 84.7 | 0.9 | 88.1* | 0.9
COc1ccc(Cl)cc1NC(=O)CN(c1ccccc1)S(=O)(=O)N(C)C | -1.7 | -8.1 | 30.2 | 0.8 | 99.6* | 0.9
Cc1ccc(NC(=O)CSc2nc3ccccc3c(=O)n2CCCN2CCCCC2)cc1Cl | 1.2 | -23.8 | 34.9 | 0.9 | 100.5* | 1
COc1cccc(NC(=O)N2CCCC2)c1 | 2.0 | 42.5* | -1.7 | 1 | 7.5 | 0.9
CC(C)C(=O)N1CCN(c2ccc(NC(=O)c3ccc([N+](=O)[O-])o3)cc2)CC1 | 13.3 | 6.6 | 16.8 | 1.3 | 99.1* | 1.1
CCN(Cc1ccccc1)S(=O)(=O)c1ccc(C(=O)Nc2nnc(C3CC3)o2)cc1 | -20.2 | -2.4 | 47.9 | 1.1 | 98.2* | 1
O=C(NC1CCN(Cc2ccccc2)CC1)c1ccc(S(=O)(=O)NCc2ccco2)cc1 | -6.7 | -5.6 | -12.7 | 1 | 78.2* | 1
COc1ccc(C(=O)CCN2CCN(c3ccccc3OC)CC2)cc1 | 1.9 | 4.0 | -20.4 | 1.1 | 16.0 | 1
Cc1cc(C)cc(N(C(=O)CCC(=O)Nc2cc(C)on2)C(C(=O)NC2CCCC2)c2ccco2)c1 (stereo not drawn) | 42.3 | 8.2 | -5.5 | 1 | 88.5* | 1
OCC1(CO)COC(c2ccccc2)=N1 | 7.1 | 10.9 | -2.5 | 1 | 4.0 | 1
c1ccc2c(c1)CCN(C1=Nc3cccc4cccc1c34)C2 | -212.5 | -33.2 | 31.6 | 0.9 | 69.0* | 0.4
Cc1ccc(-c2cc(Cc3ccccn3)c(=O)[nH]n2)cc1 | -7.8 | 20.1 | · | · | · | ·
CN(c1ncc(C(F)(F)F)cc1Cl)N1C(=O)c2cccc([N+](=O)[O-])c2C1=O | 13.2 | 4.9 | -0.2 | 1 | -5.2 | 0.9
Cc1ccccc1CS(=O)(=O)c1nnc([C@H](CC(C)C)NC(=O)OC(C)(C)C)o1 | 21.9 | -0.8 | 75.1* | 1 | -5.0 | 1
O=C(Nc1ccc(Cl)c(C(F)(F)F)c1)[C@@H]1CC=C[C@@H]2CCN(Cc3ccc(Cl)c(Cl)c3)C(=O)[C@@H]21 | · | -11.7 | · | · | · | ·
Cc1ccsc1CN1CC(=O)N(c2c(C)cccc2C)C1=S | -12.0 | 6.0 | 26.5 | 0.9 | 53.4* | 0.9
Cc1ccc(NCC(=O)N/N=C\c2ccc([N+](=O)[O-])o2)cc1 | 0.4 | -3.7 | 4.5 | 1 | 100.1* | 1
Cc1cc(C)n(-c2nc3ccccc3c(=O)n2OCC(=O)N(C)C)n1 | 24.2 | 8.3 | -9.7 | 1 | -7.7 | 1
SMILES | m-calpain inh | Rad51 HR inh | WT yeast gro inh | PMI act | L major viab | PMI act satM6P
COc1ccc(-c2nnc(CSc3nc4ccccc4c(=O)n3C)o2)cc1OC | -64.2 | -0.9 | 15.7 | 0.9 | 17.9 | 1
CCCNc1c(NC(C)=O)c(=O)oc2ccccc12 | -22.2 | · | -14.3 | 1 | 28.6 | 0.9
N#CCc1nn(-c2ccc(F)cc2)c(N)c1C#N | -18.5 | -2.5 | -5.4 | 1 | -5.3 | 0.8
CCNC(=S)N1CCN(c2cccc(C(F)(F)F)c2)CC1 | 16.5 | 12.0 | 27.0 | 0.9 | 36.3 | 0.9
CC1CCN(CCCn2c(SCC(=O)Nc3ccccc3Cl)nc3ccccc3c2=O)CC1 | 28.9 | 1.0 | 12.5 | 0.9 | 64.6* | 1
CCc1nnc(NC(=O)C2CCCCN2S(=O)(=O)c2ccccc2)s1 (stereo not drawn) | -7.1 | 3.2 | -5.4 | 1.2 | 6.5 | 1
Cc1ccc(C(C(=O)NCc2ccccc2)N(Cc2cccs2)C(=O)c2ccc3c(c2)OCCO3)cc1 (stereo not drawn) | -58.6 | -4.5 | 69.2* | 0.9 | 4.0 | 1
O=C(CNC(=O)c1ccc(F)cc1)N/N=C/c1ccc(O)c([N+](=O)[O-])c1 | 19.3 | 1.7 | -20.9 | 1 | 56.1* | 1.1
CC(C)(C)NC(=O)NC(=O)CN1CCN(c2cccc(Cl)c2)CC1 | -1.2 | -9.2 | · | · | · | ·
COc1cc(CC(CC(=O)O)CC(C)OCc2ccccc2)cc(OC)c1 (stereo not drawn) | -3.9 | 6.8 | -16.8 | 1 | 48.8 | 1
Cc1ccc(OCC(=O)Nc2ccc3c(c2)OCCO3)cc1C | 10.8 | 18.3 | 8.7 | 1.1 | 0.9 | 1
Cc1cccc(Nc2ncnc(N)c2[N+](=O)[O-])n1 | -9.4 | 5.2 | -12.1 | 1 | -5.0 | 1
COc1ccccc1-c1cc2nc(C)cc(C)n2n1 | -11.0 | -10.7 | · | · | · | ·
Cc1nc2cc(NCc3cc([N+](=O)[O-])ccc3O)ccc2n1Cc1ccccc1 | -5.5 | -0.3 | -2.3 | 1.1 | -4.0 | 1
Nc1cc(-c2ccc(OC(F)(F)F)cc2)nn1-c1ccc(Cl)c(Cl)c1 | 11.8 | -12.4 | · | · | · | ·
Oc1ccc(N2CCN(C(c3cccnc3)c3nnnn3Cc3ccccc3)CC2)cc1 (stereo not drawn) | -83.6 | 3.3 | 13.3 | 0.7 | 64.8* | 0.8
O=C1CCC(C(=O)Nc2cccc(Oc3ccccc3)c2)=NN1 | -5.1 | -5.1 | 11.5 | 1 | 1.5 | 1
CC1CCCC(C)N1C(=C(Cl)Cl)C(=C1SCCS1)[N+](=O)[O-] (stereo not drawn) | -4.4 | -18.6 | 38.6 | 0.8 | 16.1 | 0.8
Cc1ccccc1Nc1c(-c2ccncc2)nc2ccc(Cl)cn12 | -21.9 | -5.0 | 23.3 | 0.9 | 75.2* | 0.8
O=C(CCN1CCc2ccccc2CC1)c1ccc2c(c1)OCCO2 | -0.6 | 2.9 | -3.9 | 0.5 | 88.8* | 0.6
CC1CCCCC1NC(=O)/C(C#N)=C/c1ccc2c(c1)OCCO2 (stereo not drawn) | -8.0 | · | 0.1 | 1 | 59.3* | 1

Source: PubChem (several laboratories)
